ChEMBL document CHEMBL1155222, “Synthesis and anticancer activity of N-bis(trifluoromethyl)alkyl-N'-thiazolyl and N-bis(trifluoromethyl)alkyl-N'-benzothiazolyl ureas” (2009)

Columns and labels:
Assay type in all cases: functional
NCI-H522 = test: Anticancer activity against human NCI-H522 cells after 48 hrs by sulforhodamine B assay; details: NCI-H522, 48 h
Summary of the method: (§1)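 NCI 60-cell-line screen. Cells grown in RPMI 1640 with 5% FBS and 2 mM L-glutamine, plated at 5000–40,000 cells/well, and preincubated 24 h at 37 °C under 5% CO2. Compounds were taken from DMSO stocks and tested at five final concentrations, 10^-4 to 10^-8 M, for 48 h. Cells were TCA-fixed, stained with 0.4% SRB, and read at 515 nm. GI50, TGI and LC50 were derived as log molar values.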

HOP-92 = test: Anticancer activity against human HOP92 cells after 48 hrs by sulforhodamine B assay; details: HOP-92, 48 h; summary of the method: as §1
CAKI-1 = test: Anticancer activity against human Caki1 cells after 48 hrs by sulforhodamine B assay; details: CAKI-1, 48 h; summary of the method: as §1
KM12 = test: Anticancer activity against human KM12 cells after 48 hrs by sulforhodamine B assay; details: KM12, 48 h; summary of the method: as §1
RXF 393 = test: Anticancer activity against human RXF393 cells after 48 hrs by sulforhodamine B assay; details: RXF 393, 48 h; summary of the method: as §1
SW-620 = test: Anticancer activity against human SW620 cells after 48 hrs by sulforhodamine B assay; details: SW-620, 48 h
Summary of the method: (§2)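 NCI 60-cell-line panel; cells grown in RPMI 1640 with 5% FBS and 2 mM L-glutamine, plated at 5000–40,000 cells/well and preincubated 24 h at 37 °C, 5% CO2. Compounds came from DMSO stocks diluted in medium with gentamicin and were tested at five final concentrations, 10^-4 to 10^-8 M, for 48 h. Cells were fixed with TCA, stained with SRB and read at 515 nm. GI50, TGI and LC50 were derived as log molar values.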

HCC 2998 = test: Anticancer activity against human HCC2998 cells after 48 hrs by sulforhodamine B assay; details: HCC 2998, 48 h; summary of the method: as §1
NCI-H322M = test: Anticancer activity against human NCI-H322M cells after 48 hrs by sulforhodamine B assay; summary of the method: as §1
PC-3 = test: Anticancer activity against human PC3 cells after 48 hrs by sulforhodamine B assay; details: PC-3, 48 h; summary of the method: as §1
M14 = test: Anticancer activity against human M14 cells after 48 hrs by sulforhodamine B assay; details: M14, 48 h; summary of the method: as §1
SF-295 = test: Anticancer activity against human SF295 cells after 48 hrs by sulforhodamine B assay; details: SF-295, 48 h; summary of the method: as §1
OVCAR-3 = test: Anticancer activity against human OVCAR-3 cells after 48 hrs by sulforhodamine B assay; details: OVCAR-3, 48 h; summary of the method: as §1
SF-539 = test: Anticancer activity against human SF539 cells after 48 hrs by sulforhodamine B assay; details: SF-539, 48 h; summary of the method: as §1
IGROV-1 = test: Anticancer activity against human IGROV1 cells after 48 hrs by sulforhodamine B assay; details: IGROV-1, 48 h; summary of the method: as §1
SK-OV-3 = test: Anticancer activity against human SKOV3 cells after 48 hrs by sulforhodamine B assay; details: SK-OV-3, 48 h; summary of the method: as §1
SR = test: Anticancer activity against human SR cells after 48 hrs by sulforhodamine B assay; summary of the method: as §2
HCT-116 = test: Anticancer activity against human HCT116 cells after 48 hrs by sulforhodamine B assay; details: HCT-116, 48 h; summary of the method: as §1
SK-MEL-2 = test: Anticancer activity against human SK-MEL-2 cells after 48 hrs by sulforhodamine B assay; details: SK-MEL-2, 48 h; summary of the method: as §1
NCI/ADR-RES = test: Anticancer activity against human NCI/ADR-RES cells after 48 hrs by sulforhodamine B assay; summary of the method: as §1
UACC-257 = test: Anticancer activity against human UACC257 cells after 48 hrs by sulforhodamine B assay; details: UACC-257, 48 h; summary of the method: as §2
SNB-75 = test: Anticancer activity against human SNB75 cells after 48 hrs by sulforhodamine B assay; details: SNB-75, 48 h; summary of the method: as §2
MDA-N = test: Anticancer activity against human MDA-N cells after 48 hrs by sulforhodamine B assay; summary of the method: as §1
U-251 = test: Anticancer activity against human U251 cells after 48 hrs by sulforhodamine B assay; details: U-251, 48 h; summary of the method: as §2
A549 = test: Anticancer activity against human A549 cells after 48 hrs by sulforhodamine B assay; details: A549, 48 h; summary of the method: as §1
TK-10 = test: Anticancer activity against human TK10 cells after 48 hrs by sulforhodamine B assay; details: TK-10, 48 h; summary of the method: as §2
SN12C = test: Anticancer activity against human SN12C cells after 48 hrs by sulforhodamine B assay; summary of the method: as §2
OVCAR-5 = test: Anticancer activity against human OVCAR5 cells after 48 hrs by sulforhodamine B assay; details: OVCAR-5, 48 h; summary of the method: as §1
LOX IMVI = test: Anticancer activity against human LOXIMVI cells after 48 hrs by sulforhodamine B assay; summary of the method: as §1
T47D = test: Anticancer activity against human T47D cells after 48 hrs by sulforhodamine B assay; summary of the method: as §2
OVCAR-4 = test: Anticancer activity against human OVCAR4 cells after 48 hrs by sulforhodamine B assay; details: OVCAR-4, 48 h; summary of the method: as §1
HCT-15 = test: Anticancer activity against human HCT15 cells after 48 hrs by sulforhodamine B assay; details: HCT-15, 48 h; summary of the method: as §1
786-0 = test: Anticancer activity against human 786-0 cells after 48 hrs by sulforhodamine B assay; details: 786-0, 48 h; summary of the method: as §1
UO-31 = test: Anticancer activity against human UO31 cells after 48 hrs by sulforhodamine B assay; details: UO-31, 48 h; summary of the method: as §2
SK-MEL-28 = test: Anticancer activity against human SK-MEL-28 cells after 48 hrs by sulforhodamine B assay; details: SK-MEL-28, 48 h; summary of the method: as §1
HT-29 = test: Anticancer activity against human HT-29 cells after 48 hrs by sulforhodamine B assay; details: HT-29, 48 h; summary of the method: as §1
OVCAR-8 = test: Anticancer activity against human OVCAR8 cells after 48 hrs by sulforhodamine B assay; details: OVCAR-8, 48 h; summary of the method: as §1
ACHN = test: Anticancer activity against human ACHN cells after 48 hrs by sulforhodamine B assay; summary of the method: as §1
EKVX = test: Anticancer activity against human EKVX cells after 48 hrs by sulforhodamine B assay; summary of the method: as §1
A498 = test: Anticancer activity against human A498 cells after 48 hrs by sulforhodamine B assay; details: A498, 48 h; summary of the method: as §1
HOP-62 = test: Anticancer activity against human HOP62 cells after 48 hrs by sulforhodamine B assay; details: HOP-62, 48 h; summary of the method: as §1
SK-MEL-5 = test: Anticancer activity against human SK-MEL-5 cells after 48 hrs by sulforhodamine B assay; details: SK-MEL-5, 48 h; summary of the method: as §1
UACC-62 = test: Anticancer activity against human UACC62 cells after 48 hrs by sulforhodamine B assay; details: UACC-62, 48 h; summary of the method: as §2
COLO 205 = test: Anticancer activity against human COLO205 cells after 48 hrs by sulforhodamine B assay; details: COLO 205, 48 h; summary of the method: as §1
[1] = Anticancer activity against human Hs 578T cells after 48 hrs by sulforhodamine B assay; summary of the method: as §1

O=C(Nc1nccs1)NC(C(F)(F)F)C(F)(F)F
GI50 (NCI-H522): 23.4 µM
GI50 (HOP-92): 38 µM
GI50 (CAKI-1): 55 µM
GI50 (KM12): 39.8 µM
GI50 (RXF 393): 77.6 µM
GI50 (SW-620): > 100 µM
GI50 (HCC 2998): 31.6 µM
GI50 (NCI-H322M): 87.1 µM
GI50 (PC-3): 38 µM
GI50 (M14): > 100 µM
GI50 (SF-295): 43.7 µM
GI50 (OVCAR-3): 42.7 µM
GI50 (SF-539): > 100 µM
GI50 (IGROV-1): 95.5 µM
GI50 (SK-OV-3): > 100 µM
GI50 (SR): 24 µM
GI50 (HCT-116): 38 µM
GI50 (SK-MEL-2): 45.7 µM
GI50 (NCI/ADR-RES): 33.1 µM
GI50 (UACC-257): 35.5 µM
GI50 (SNB-75): 55 µM
GI50 (MDA-N): > 100 µM
GI50 (U-251): 33.9 µM
GI50 (A549): 60.3 µM
GI50 (TK-10): 51.3 µM
GI50 (SN12C): 43.7 µM
GI50 (OVCAR-5): 91.2 µM
GI50 (LOX IMVI): 58.9 µM
GI50 (T47D): 45.7 µM
GI50 (OVCAR-4): 39.8 µM
GI50 (HCT-15): 66.1 µM
GI50 (786-0): > 100 µM
GI50 (UO-31): 35.5 µM
GI50 (SK-MEL-28): > 100 µM
GI50 (HT-29): 91.2 µM
GI50 (OVCAR-8): 39.8 µM
GI50 (ACHN): 55 µM
GI50 (EKVX): 41.7 µM
GI50 (A498): 95.5 µM
GI50 (HOP-62): > 100 µM
GI50 (SK-MEL-5): 38.9 µM
GI50 (UACC-62): 63.1 µM
GI50 (COLO 205): 52.5 µM
GI50 [1]: 22.4 µM
